ChEMBL document CHEMBL1126958, “Quinolinecarboxylic acids. 3. Synthesis and antibacterial evaluation of 2-substituted-7-oxo-2,3-dihydro-7H-pyrido[1,2,3-de] [1,4]benzothiazine-6-carboxylic acids related to rufloxacin” (J Med Chem, 1993)
Values after ≈ are worked out from the molar mass of the structure shown.

tested on: Enterobacter cloacae; assay: Minimal inhibitory concentration against Enterobacter cloacae OMNFI174 strain; assay type: functional; details: not given
How it was run: (§1)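 Agar dilution on TSA agar; compounds added by 2-fold dilution to melted medium at 50 °C just before pouring. Organisms stored at –80 °C, diluted in peptonated water to 1–2 × 10^7 CFU, applied with multipoint inoculator. MIC = lowest concentration preventing visible growth after 24 h at 35 °C.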

| MIC | Structure (SMILES) |
| --- | --- |
| 32 µg/mL (≈ 72.2 µM) | O=C(O)c1cn2c3c(c(N4CCNCC4)c(F)cc3c1=O)SC(c1ccc(F)cc1)C2 (configuration not stated) |
| 8 µg/mL (≈ 21.2 µM) | CC1Cn2cc(C(=O)O)c(=O)c3cc(F)c(N4CCCNCC4)c(c32)S1 (configuration not stated) |

Second part, the molecule before the results:

| Structure (SMILES) | MIC |
| --- | --- |
| CC1Cn2cc(C(=O)O)c(=O)c3cc(F)c(N4CCN(C)CC4)c(c32)S1 (configuration not stated) | 4 µg/mL (≈ 10.6 µM) |
| CC1Cn2cc(C(=O)O)c(=O)c3cc(F)c(Cl)c(c32)S1 (configuration not stated) | 2 µg/mL (≈ 6.37 µM) |
| CN1CCN(c2c(F)cc3c(=O)c(C(=O)O)cn4c3c2SCC4)CC1 [RUFLOXACIN] | 2 µg/mL (≈ 5.5 µM) |

tested on: not listed separately; assay: Urinary excretion in rat after 8-24 hours of oral administration at 50 mg/kg; assay type: ADME, organism-based; set-up: dose 50 mg/kg, route oral; details: urine
How it was run: (§2)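 Fasted male Wistar rats, three per group, dosed orally at 50 mg/kg. Urine collected over 0-4, 4-8 and 8-24 h, diluted 1:100 in ultrapure water, then treated with water and 70% perchloric acid, vortexed and centrifuged. Supernatant analysed by HPLC with pH 2.8 KH2PO4/phosphoric acid mobile phase. Result given as % of administered dose excreted.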

| dose excreted | Structure (SMILES) |
| --- | --- |
| 5.17% | CC1Cn2cc(C(=O)O)c(=O)c3cc(F)c(N4CCN(C)CC4)c(c32)S1 (configuration not stated) |
| 15.6% | CN1CCN(c2c(F)cc3c(=O)c(C(=O)O)cn4c3c2SCC4)CC1 [RUFLOXACIN] |

tested on: not listed separately; assay: Plasma concentration level in rat after 15 hours of oral administration at 50 mg/kg; assay type: ADME, organism-based; set-up: dose 50 mg/kg, route oral; details: not given
How it was run: (§3)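 Fasted male Wistar rats, three per group, single oral dose 50 mg/kg. Plasma taken at timed points, deproteinized with 70% perchloric acid, vortexed, centrifuged; supernatant analysed by HPLC, mobile-phase buffer 0.01 M KH2PO4 brought to pH 2.8 with phosphoric acid. Values as mean ± error over the group.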

| concentration at 15 h | Structure (SMILES) |
| --- | --- |
| 270 ng/mL | CC1Cn2cc(C(=O)O)c(=O)c3cc(F)c(N4CCN(C)CC4)c(c32)S1 (configuration not stated) |
| 410 ng/mL | CN1CCN(c2c(F)cc3c(=O)c(C(=O)O)cn4c3c2SCC4)CC1 [RUFLOXACIN] |

tested on: not listed separately; assay: Urinary excretion in rat after 0-4 hours of oral administration at 50 mg/kg; assay type: ADME, organism-based; set-up: dose 50 mg/kg, route oral; details: urine; how it was run: as §2

| dose excreted | Structure (SMILES) |
| --- | --- |
| 1.5% | CC1Cn2cc(C(=O)O)c(=O)c3cc(F)c(N4CCN(C)CC4)c(c32)S1 (configuration not stated) |
| 2.18% | CN1CCN(c2c(F)cc3c(=O)c(C(=O)O)cn4c3c2SCC4)CC1 [RUFLOXACIN] |

tested on: not listed separately; assay: Plasma concentration level in rat after 4 hours of oral administration at 50 mg/kg; assay type: ADME, organism-based; set-up: dose 50 mg/kg, route oral; details: not given; how it was run: as §3

| concentration at 4 h | Structure (SMILES) |
| --- | --- |
| 7610 ng/mL | CC1Cn2cc(C(=O)O)c(=O)c3cc(F)c(N4CCN(C)CC4)c(c32)S1 (configuration not stated) |
| 4430 ng/mL | CN1CCN(c2c(F)cc3c(=O)c(C(=O)O)cn4c3c2SCC4)CC1 [RUFLOXACIN] |

tested on: Klebsiella pneumoniae; assay: Minimal inhibitory concentration against Klebsiella pneumoniae ATCC 10031 strain; assay type: functional; details: not given; how it was run: as §1

| MIC | Structure (SMILES) |
| --- | --- |
| 16 µg/mL (≈ 36.1 µM) | O=C(O)c1cn2c3c(c(N4CCNCC4)c(F)cc3c1=O)SC(c1ccc(F)cc1)C2 (configuration not stated) |
| 1 µg/mL (≈ 2.65 µM) | CC1Cn2cc(C(=O)O)c(=O)c3cc(F)c(N4CCCNCC4)c(c32)S1 (configuration not stated) |

The remaining lines, values behind:

| Structure (SMILES) | MIC |
| --- | --- |
| CC1Cn2cc(C(=O)O)c(=O)c3cc(F)c(N4CCN(C)CC4)c(c32)S1 (configuration not stated) | 0.25 µg/mL (≈ 0.662 µM) |
| CC1Cn2cc(C(=O)O)c(=O)c3cc(F)c(Cl)c(c32)S1 (configuration not stated) | 8 µg/mL (≈ 25.5 µM) |
| CN1CCN(c2c(F)cc3c(=O)c(C(=O)O)cn4c3c2SCC4)CC1 [RUFLOXACIN] | 0.12 µg/mL (≈ 0.33 µM) |

tested on: not listed separately; assay: Urinary excretion in rat after 4-8 hours of oral administration at 50 mg/kg; assay type: ADME, organism-based; set-up: dose 50 mg/kg, route oral; details: urine; how it was run: as §2

| dose excreted | Structure (SMILES) |
| --- | --- |
| 2.59% | CC1Cn2cc(C(=O)O)c(=O)c3cc(F)c(N4CCN(C)CC4)c(c32)S1 (configuration not stated) |
| 10.5% | CN1CCN(c2c(F)cc3c(=O)c(C(=O)O)cn4c3c2SCC4)CC1 [RUFLOXACIN] |

tested on: not listed separately; assay: Plasma concentration level in rat after 1 hour of oral administration at 50 mg/kg; assay type: ADME, organism-based; set-up: dose 50 mg/kg, route oral; details: not given; how it was run: as §3

| concentration at 1 h | Structure (SMILES) |
| --- | --- |
| 14100 ng/mL | CC1Cn2cc(C(=O)O)c(=O)c3cc(F)c(N4CCN(C)CC4)c(c32)S1 (configuration not stated) |
| 7740 ng/mL | CN1CCN(c2c(F)cc3c(=O)c(C(=O)O)cn4c3c2SCC4)CC1 [RUFLOXACIN] |

tested on: Enterococcus faecalis; assay: Minimal inhibitory concentration against Streptococcus faecalis LEP strain; assay type: functional; details: not given; how it was run: as §1

| MIC | Structure (SMILES) |
| --- | --- |
| 16 µg/mL (≈ 36.1 µM) | O=C(O)c1cn2c3c(c(N4CCNCC4)c(F)cc3c1=O)SC(c1ccc(F)cc1)C2 (configuration not stated) |
| 32 µg/mL (≈ 84.8 µM) | CC1Cn2cc(C(=O)O)c(=O)c3cc(F)c(N4CCCNCC4)c(c32)S1 (configuration not stated) |

Further lines, the molecule ahead of its results:

| Structure (SMILES) | MIC |
| --- | --- |
| CC1Cn2cc(C(=O)O)c(=O)c3cc(F)c(N4CCN(C)CC4)c(c32)S1 (configuration not stated) | 32 µg/mL (≈ 84.8 µM) |
| CC1Cn2cc(C(=O)O)c(=O)c3cc(F)c(Cl)c(c32)S1 (configuration not stated) | 32 µg/mL (≈ 102 µM) |
| CN1CCN(c2c(F)cc3c(=O)c(C(=O)O)cn4c3c2SCC4)CC1 [RUFLOXACIN] | 16 µg/mL (≈ 44 µM) |

tested on: not listed separately; assay: Minimal inhibitory concentration against Shigella enteritidis strain; assay type: functional; details: not given; how it was run: as §1

| MIC | Structure (SMILES) |
| --- | --- |
| 32 µg/mL (≈ 72.2 µM) | O=C(O)c1cn2c3c(c(N4CCNCC4)c(F)cc3c1=O)SC(c1ccc(F)cc1)C2 (configuration not stated) |
| 32 µg/mL (≈ 84.8 µM) | CC1Cn2cc(C(=O)O)c(=O)c3cc(F)c(N4CCCNCC4)c(c32)S1 (configuration not stated) |

More lines, now with the values behind:

| Structure (SMILES) | MIC |
| --- | --- |
| CC1Cn2cc(C(=O)O)c(=O)c3cc(F)c(N4CCN(C)CC4)c(c32)S1 (configuration not stated) | 2 µg/mL (≈ 5.3 µM) |
| CC1Cn2cc(C(=O)O)c(=O)c3cc(F)c(Cl)c(c32)S1 (configuration not stated) | 4 µg/mL (≈ 12.7 µM) |
| CN1CCN(c2c(F)cc3c(=O)c(C(=O)O)cn4c3c2SCC4)CC1 [RUFLOXACIN] | 2 µg/mL (≈ 5.5 µM) |

tested on: Proteus vulgaris; assay: Minimal inhibitory concentration against Proteus vulgaris CNUR6 strain; assay type: functional; details: not given; how it was run: as §1

| MIC | Structure (SMILES) |
| --- | --- |
| > 64 µg/mL | O=C(O)c1cn2c3c(c(N4CCNCC4)c(F)cc3c1=O)SC(c1ccc(F)cc1)C2 (configuration not stated) |
| 64 µg/mL (≈ 170 µM) | CC1Cn2cc(C(=O)O)c(=O)c3cc(F)c(N4CCCNCC4)c(c32)S1 (configuration not stated) |

Further lines, the molecule ahead of its results:

| Structure (SMILES) | MIC |
| --- | --- |
| CC1Cn2cc(C(=O)O)c(=O)c3cc(F)c(N4CCN(C)CC4)c(c32)S1 (configuration not stated) | 32 µg/mL (≈ 84.8 µM) |
| CC1Cn2cc(C(=O)O)c(=O)c3cc(F)c(Cl)c(c32)S1 (configuration not stated) | > 64 µg/mL |
| CN1CCN(c2c(F)cc3c(=O)c(C(=O)O)cn4c3c2SCC4)CC1 [RUFLOXACIN] | 4 µg/mL (≈ 11 µM) |

tested on: Pseudomonas aeruginosa; assay: Minimal inhibitory concentration against Pseudomonas aeruginosa ATCC 9027 strain; assay type: functional; details: not given; how it was run: as §1

| MIC | Structure (SMILES) |
| --- | --- |
| > 64 µg/mL | O=C(O)c1cn2c3c(c(N4CCNCC4)c(F)cc3c1=O)SC(c1ccc(F)cc1)C2 (configuration not stated) |
| > 64 µg/mL | CC1Cn2cc(C(=O)O)c(=O)c3cc(F)c(N4CCCNCC4)c(c32)S1 (configuration not stated) |

The next lines start with the molecule.

| Structure (SMILES) | MIC |
| --- | --- |
| CC1Cn2cc(C(=O)O)c(=O)c3cc(F)c(N4CCN(C)CC4)c(c32)S1 (configuration not stated) | 16 µg/mL (≈ 42.4 µM) |
| CC1Cn2cc(C(=O)O)c(=O)c3cc(F)c(Cl)c(c32)S1 (configuration not stated) | 32 µg/mL (≈ 102 µM) |
| CN1CCN(c2c(F)cc3c(=O)c(C(=O)O)cn4c3c2SCC4)CC1 [RUFLOXACIN] | 8 µg/mL (≈ 22 µM) |

tested on: Staphylococcus aureus; assay: Minimal inhibitory concentration against […] aureus ATCC 6538 strain; assay type: functional; details: not given; how it was run: as §1

| MIC | Structure (SMILES) |
| --- | --- |
| 16 µg/mL (≈ 36.1 µM) | O=C(O)c1cn2c3c(c(N4CCNCC4)c(F)cc3c1=O)SC(c1ccc(F)cc1)C2 (configuration not stated) |
| 2 µg/mL (≈ 5.3 µM) | CC1Cn2cc(C(=O)O)c(=O)c3cc(F)c(N4CCCNCC4)c(c32)S1 (configuration not stated) |

Second part, the molecule before the results:

| Structure (SMILES) | MIC |
| --- | --- |
| CC1Cn2cc(C(=O)O)c(=O)c3cc(F)c(N4CCN(C)CC4)c(c32)S1 (configuration not stated) | 1 µg/mL (≈ 2.65 µM) |
| CC1Cn2cc(C(=O)O)c(=O)c3cc(F)c(Cl)c(c32)S1 (configuration not stated) | 2 µg/mL (≈ 6.37 µM) |
| CN1CCN(c2c(F)cc3c(=O)c(C(=O)O)cn4c3c2SCC4)CC1 [RUFLOXACIN] | 1 µg/mL (≈ 2.75 µM) |

tested on: Escherichia coli; assay: Minimal inhibitory concentration against Escherichia coli ISF 432 strain; assay type: functional; details: not given; how it was run: as §1

| MIC | Structure (SMILES) |
| --- | --- |
| 2 µg/mL (≈ 4.51 µM) | O=C(O)c1cn2c3c(c(N4CCNCC4)c(F)cc3c1=O)SC(c1ccc(F)cc1)C2 (configuration not stated) |
| 4 µg/mL (≈ 10.6 µM) | CC1Cn2cc(C(=O)O)c(=O)c3cc(F)c(N4CCCNCC4)c(c32)S1 (configuration not stated) |

The remaining lines, values behind:

| Structure (SMILES) | MIC |
| --- | --- |
| CC1Cn2cc(C(=O)O)c(=O)c3cc(F)c(N4CCN(C)CC4)c(c32)S1 (configuration not stated) | 0.25 µg/mL (≈ 0.662 µM) |
| CC1Cn2cc(C(=O)O)c(=O)c3cc(F)c(Cl)c(c32)S1 (configuration not stated) | 0.12 µg/mL (≈ 0.382 µM) |
| CN1CCN(c2c(F)cc3c(=O)c(C(=O)O)cn4c3c2SCC4)CC1 [RUFLOXACIN] | 0.25 µg/mL (≈ 0.688 µM) |
